Rows were chosen to be rich in hits. Some 4.5% of all compounds tested hit in one or more screens of this group.
PHOSPHO1 block: PHOSPHO1 (human) inhibition; inhibition, % at 13.3 µM; actives 1.1% (n = 290,000); recombinant PHOSPHO1, absorbance phosphatase assay; AID 1565; Q8TCT1; in the data active = inhibition above about 60%
RGS4 pot: potentiators or activators of RGS4; HEK293 M3R/inducible RGS4, carbachol calcium flux Fluo4; hits give low values; B-score at 10 µM; actives 0.92% (n = 310,000); AID 463111;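 active = B-score of the integrated calcium signal more than 4 SD below the library mean, with starting fluorescence not abnormally high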;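 also: negative B-score means reduced calcium response which marks RGS4 activation or potentiation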
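Material: M3R-expressing HEK293 line, RGS4 induced by doxycycline | Schedule: Overnight RGS4 induction, 30 min dye load 37 °C, 20 min compound RT | Measured by: Fluo4 fluorescence kinetic imaging of calcium | Read-out: Integrated calcium ratio converted to B score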
MrgX1 ag: agonists of human MrgX1 receptor. Q96LB2. MrgX1-HEK293 cells, Fluo-4 calcium fluorescence, agonist mode; hits give high values. B-score at 10 µM. actives 0.44% (n = 310,000). AID 588627;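 active = calcium response B-score plate-corrected fluorescence ratio at least 3 library SD, with starting fluorescence B-score inside 5 SD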
Target sequence (Q96LB2 whole entry, looked up): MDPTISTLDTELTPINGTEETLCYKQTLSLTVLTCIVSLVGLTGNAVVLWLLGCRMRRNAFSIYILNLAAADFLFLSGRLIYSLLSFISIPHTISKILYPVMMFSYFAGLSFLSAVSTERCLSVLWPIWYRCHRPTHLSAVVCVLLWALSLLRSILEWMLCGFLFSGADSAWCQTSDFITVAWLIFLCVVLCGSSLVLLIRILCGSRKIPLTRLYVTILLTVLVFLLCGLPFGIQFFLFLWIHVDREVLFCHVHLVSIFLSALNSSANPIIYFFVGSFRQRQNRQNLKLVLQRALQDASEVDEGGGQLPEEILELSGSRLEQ
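Material: MrgX1-expressing HEK293 cells / Dosing: compound as first of three additions / Incubation: overnight seeding, then 1 h dark dye loading / Signal: Fluo-4 NW calcium fluorescence / Evaluation: B-scored fluorescence response ratio / Benchmarks: positive and negative control wells on each plate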
RGS4 block: human RGS4 inhibition; P49798; HEK293 M3R/RGS4 inducible, Fluo-4 calcium flux; hits give high values; triggered by carbachol at its EC20; B-score at 10 µM; actives 0.45% (n = 310,000);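 active = B-score, a plate-corrected calcium signal, over three deviations above library mean, with baseline fluorescence within five deviations of library mean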;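 also: RGS4 expression induced by doxycycline in cells with stable M3 receptor; B-score is computed from the integrated fluorescence ratio over baseline after carbachol; higher B-score means a larger calcium signal and so more RGS4 inhibition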
Target sequence (P49798 whole entry, looked up): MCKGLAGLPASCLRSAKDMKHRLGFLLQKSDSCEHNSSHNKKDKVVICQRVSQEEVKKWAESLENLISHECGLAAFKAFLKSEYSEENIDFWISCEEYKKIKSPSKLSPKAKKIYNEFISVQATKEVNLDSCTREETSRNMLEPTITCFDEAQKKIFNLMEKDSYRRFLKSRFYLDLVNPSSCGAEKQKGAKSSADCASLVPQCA
MrgX1 antag: human MrgX1 receptor antagonism, primary screen; Q96LB2; MRGX1-HEK293 calcium flux, Fluo-4, BAM8-22 antagonism; hits give low values; B-score at 10 µM; actives 1.3% (n = 310,000);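 active = calcium-response B-score plate-corrected more than 3 library SD below zero, starting fluorescence within 5 deviations, no agonist response on first addition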;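 also: peak minus trough fluorescence over baseline after final BAM8-22 challenge near maximal dose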
MrgX1 allo act: human MrgX1 positive allosteric modulation, primary screen. AID 588675. Q96LB2. B-score at 10 µM. MrgX1-HEK293, Fluo-4 calcium flux, FDSS; hits give high values. actives 0.63% (n = 310,000);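 active = plate-corrected calcium response at least 3 library SD above typical, normal starting fluorescence, not activating the receptor alone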;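 also: compound read alongside a low EC10 to EC30 dose of BAM8-22 agonist; peak minus trough fluorescence over baseline measured at the second addition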
RGS4 block valid: validation of RGS4 inhibitors. actives 65% (n = 1,700). HEK293 M3R/RGS4, carbachol calcium Fluo-4 fluorescence; carbachol added at its EC20; 0 = buffer wells, 100 = carbachol control. AID 492999. calcium response, % at 10 µM. shares compounds with RGS4 block;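 active = duplicate-averaged calcium response above the buffer-only control mean plus 5 SD of those controls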;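 also: integrated fluorescence ratio F max minus min over baseline F0; higher response in RGS4-induced cells means RGS4 inhibition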
M3R Ca ctr: checks RGS4 inhibitor effects in non-induced HEK293 M3R cells. shares compounds with RGS4 block. carbachol calcium Fluo-4; submaximal (EC20) carbachol stimulus; buffer wells 0%, carbachol control wells 100%. activity (percent), % at 10 µM. actives 20% (n = 1,900); call rule not given here;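 also: RGS4 induction absent so cells express M3R without RGS4; higher means more calcium signal and flags a non-specific hit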
M3R basal Ca ctr: second RGS4 inhibitor counter-screen in uninduced cells lacking carbachol; calcium response (agonist-mode artifact), % at 10 µM; AID 493001; shares compounds with RGS4 block; HEK293 M3R/RGS4 non-induced, Fluo-4 calcium, no carbachol; normalised: buffer wells 0%, carbachol wells 100%; actives 22% (n = 1,900);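 active = duplicate-averaged calcium rise in uninduced cells above buffer wells' mean plus 5 SD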
Active calls of the source: *; i = inactive; nt = not tested or not shown.

SMILES | PHOSPHO1 block | RGS4 pot | MrgX1 ag | RGS4 block | MrgX1 antag | MrgX1 allo act | RGS4 block valid | M3R Ca ctr | M3R basal Ca ctr
CCOc1ccc(/C(O)=C2/C(=O)C(=O)N(c3nc(C)c(C)s3)C2c2ccco2)cc1 (stereo not drawn) | 39 | i | i | i | i | i | nt | i | i
CC(C)C1CC(CCN)(Cc2ccccc2)CCO1 (stereo not drawn) | 39 | i | i | i | i | i | nt | nt | nt
Cc1cc(NS(=O)(=O)c2ccc(Nc3nc(-c4ccc(O)cc4)cs3)cc2)no1 | 0 | i | i | i | i | i | nt | i | i
CC1CCN(C(=O)C2CCC(=O)N(Cc3ccc(Cl)cc3)C2)CC1 (stereo not drawn) | 34 | i | i | i | i | i | nt | nt | nt
CC1=C([N+](=O)[O-])C(c2ccccc2Cl)NC(=O)N1 (stereo not drawn) | -2 | i | i | i | i | i | nt | nt | nt
CCCc1nnc2n1N=C(c1ccc(OC)c(OC)c1)CS2 | -11 | i | i | 7.4* | i | i | 12%* | 28%* | i
CC(NC(=O)/C(C#N)=C/c1ccc(Cl)c([N+](=O)[O-])c1)c1ccccc1 (stereo not drawn) | -4 | i | i | 49* | i | 8.9* | 22%* | i | 31%*
Cc1nnc(N/N=C/c2cc([N+](=O)[O-])c(N3CCC(C)CC3)cc2N2CCC(C)CC2)n1N | -57 | i | i | 4.9* | i | i | 9.5%* | 36%* | i
Nc1cc(C(=O)OCC(=O)NNC(=O)c2cccs2)ccc1Cl | nt | i | i | i | i | i | nt | nt | nt
Cc1cccc(N2CCN(C(=O)CCCn3c(=O)c4cccn4c4cccnc43)CC2)c1C | 19 | i | i | i | i | i | nt | nt | nt
CC(C)OC(=O)CSc1nc(Cc2cccs2)nc2ccccc12 | 37 | i | i | i | i | i | nt | nt | nt
O=C(c1ccccc1)C1CCN(CC(=O)N2CCN(c3ccccc3)CC2)CC1 | 10 | i | i | i | i | i | nt | nt | nt
CCn1c(CCC(=O)O)nc2cc(S(=O)(=O)N(C)C)ccc21 | -10 | i | i | i | i | i | nt | nt | nt
CC1=NOC(=O)/C1=C/c1ccc(O)cc1 | -6 | i | i | 5.8* | i | i | 12%* | i | i
CCn1c(Cc2ccccc2)nnc1SCC(=O)Nc1ccc(C)cc1 | 4 | i | i | i | i | i | nt | nt | nt
Cc1nc2scc(C)n2c(=O)c1S(=O)(=O)Nc1ccc(N2CCN(S(C)(=O)=O)CC2)cc1 | 30 | i | i | i | i | i | nt | nt | nt
CC(C)=CCC12Oc3cc(O)ccc3C1(O)Oc1cc(O)c([C@H]3C=C(C)CC(c4ccc(O)cc4O)[C@H]3C(=O)c3ccc(O)cc3O)c(O)c1C2=O (stereo partly drawn) | nt | i | i | 15* | i | i | 24%* | i | i
O=C(NC(C(=O)N/N=C/c1ccncc1)c1n[nH]c(=O)c2ccccc12)c1ccccc1 (stereo not drawn) | -52 | i | i | i | i | i | nt | nt | nt
COc1cc(/C=C2/SC(=S)N(Cc3ccccc3)C2=O)ccc1O | 34 | i | i | 6.4* | i | 11* | 12%* | i | 34%*
CCOC(=O)c1c(NC(=O)C(=O)N/N=C/c2ccc(O)c(OC)c2)sc2c1CCCCC2 | -2 | i | i | 12* | i | i | 37%* | 54%* | 18%*
COc1cc(OC)cc(C(=O)NCCn2ccc3ccccc32)c1 | -7 | i | i | i | i | i | nt | nt | nt
O=C1Nc2ccccc2C1C(C[N+](=O)[O-])c1ccccn1 (stereo not drawn) | 23 | i | i | i | i | i | nt | nt | nt
CCOC(=O)/C(C#N)=C/c1cn(CCC(=O)O)nc1-c1cccc(Br)c1 | 17 | i | i | i | i | i | nt | i | i
O=C1NC[C@@H](Cc2cccc3ccccc23)N(CCC23CC4CC(CC(C4)C2)C3)C1=O | nt | i | i | 4.8* | i | i | 12%* | 32%* | i
Cc1ccc(OCC(=O)NNC(=S)NC(=O)C2CC2)c(C)c1 | -144 | i | i | i | i | i | nt | nt | nt
SMILES | PHOSPHO1 block | RGS4 pot | MrgX1 ag | RGS4 block | MrgX1 antag | MrgX1 allo act | RGS4 block valid | M3R Ca ctr | M3R basal Ca ctr
Cc1c(/C=N/NC(=O)CNc2ccccc2)c2ccccn2c1C(=O)c1ccc(Cl)cc1 | -12 | i | i | 15* | i | i | 20%* | i | 68%*
O=S(=O)(Nc1ccccn1)c1ccc(Cl)c2ccccc12 | -37 | i | i | i | i | i | nt | nt | nt
CC1(C)CC(=O)C(=Cc2cn(-c3ccccc3)nc2-c2ccc(Cl)cc2)C(=O)C1 | 31 | i | i | i | i | i | i | i | i
Cc1ccc2c(c1)c1c(n2C)C(C(N)=O)CCC1 (stereo not drawn) | -3 | i | i | i | i | i | nt | nt | nt
COc1cc(C=C2C(=O)c3ccccc3C2=O)cc(OC)c1 | 33 | i | i | 7.5* | i | i | 8.5%* | i | i
Clc1cc(CSc2ccccc2)nc(-c2ccccc2)n1 | 22 | i | i | i | i | i | nt | nt | nt
Cc1ccc(C(C[N+](=O)[O-])c2c(C)[nH]n(-c3ccccc3)c2=O)cc1 (stereo not drawn) | -11 | i | 36* | 6.7* | i | i | 7.0%* | 32%* | 17%*
COc1ccc(NC(=O)CSc2nnc(COc3ccccc3)n2Cc2ccco2)cc1OC | 36 | i | i | i | i | i | nt | nt | nt
COc1ccc(OC)c(-c2csc(N(CC3CCCO3)C(=O)C3CCCCC3)n2)c1 (stereo not drawn) | 5 | i | i | 7.2* | i | i | 24%* | i | i
O=C(/C=C\NCC(=O)c1ccccc1)c1ccc2ccccc2c1 | -28 | i | i | 6.5* | i | i | 16%* | 30%* | i
Oc1c(Br)cccc1/C=N/c1ncn[nH]1 | -24 | i | i | 4.7* | i | i | 7.5%* | i | i
Cc1nc(NC(C)C)c2cnn(CCc3ccccc3)c2n1 | -14 | i | i | i | i | i | nt | nt | nt
O=c1[nH]c2ccc(Cl)cc2c(-c2ccccc2)c1N1CCN(c2ccccn2)CC1 | 7 | i | i | 7.5* | i | i | 17%* | i | i
